According to paper PMC5844354 (Chembiochem : a European journal of chemical biology, 2018):

Legend:
Fis1 [1] = molecular target: T1, Fis1 (Homo sapiens, UniProt Q9Y3D6); type: binding; conditions: for binding to Fis1 in library screen: 1 mM fragment, 352-fragment library screen; for nonspecific NMR crosspeak broadening of Fis1: 1 mM compound, 50 μM 15N-Fis1, SOFAST-HMQC
T1 sequence (Q9Y3D6 1-125): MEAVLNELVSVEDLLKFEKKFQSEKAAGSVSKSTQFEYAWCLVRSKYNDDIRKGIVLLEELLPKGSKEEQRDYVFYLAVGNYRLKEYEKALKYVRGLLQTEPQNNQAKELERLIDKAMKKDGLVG
How it was run: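 Human Fis1 cytosolic domain (residues 1–125), His₆-SUMO fusion, expressed in ¹⁵N minimal medium and Ni-affinity purified. Buffer was 50 mM sodium phosphate pH 7.0, 175 mM NaCl, 2 mM DTT, 10% D₂O. Library screen: 352 fragments pooled six per sample, 1 mM each, 97 μM protein, 3% [D₆]DMSO, hits at +1 σ. Follow-up: single fragments at 1 mM with 50 μM protein. ¹H,¹⁵N SOFAST-HMQC at 25°C.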

Fis1 [2] = molecular target: T1, Fis1; assay: Mass spectrometry of Fis1 with interfering compounds; conditions: from apo Fis1 14 487.2 Da; suggests direct chemical modification
[3] = molecular target: first bromodomain of BRD4; conditions: cited from earlier work
BRD4(BD2) = BRD4(BD2) (Homo sapiens, UniProt O60885); assay: NMR titration; type: binding
CXCL12 = CXCL12 (Homo sapiens, UniProt P48061); assay: 2D protein-detected NMR of individual compounds at 1 mM against 15N-CXCL12; type: binding; conditions: 1 mM compound, 100 μM 15N-CXCL12, SOFAST-HMQC
Chain of CXCL12 (P48061 22-89 limits assumed): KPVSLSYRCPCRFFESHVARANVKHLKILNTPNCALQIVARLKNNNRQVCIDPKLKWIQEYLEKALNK
How it was run: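 Commercial recombinant human ¹⁵N-CXCL12. Each test compound was screened singly: 1 mM final in 0.5% (v/v) [D₆]DMSO, 99.5 μM final protein, with a DMSO control. Buffer was 50 mM sodium phosphate pH 6.0, 0.02% sodium azide, 10% D₂O. ¹H,¹⁵N SOFAST-HMQC at 25°C and 600 MHz with cryoprobe; 16 scans, 1024 × 210 complex points. Spectra were overlaid on the DMSO control.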

Nc1cccc2cccc(N)c12 [1,8-diaminonaphthalene]
binding to Fis1 in library screen (Fis1 [1]): none of which bound appreciably

Cc1cc(O)ccc1O [2-methylbenzene-1,4-diol]
mass shift of Fis1 (Fis1 [2]): 119.7 Da

Nc1cc2ccccc2cc1O [3-amino-2-naphthol]
binding to Fis1 in library screen (Fis1 [1]): none of which bound appreciably

Nc1ccc(O)cc1 [4-aminophenol]
nonspecific NMR crosspeak broadening of Fis1 (Fis1 [1]): did not induce nonspecific NMR crosspeak broadening

CC(=O)Nc1ccc(O)cc1 [acetaminophen]
Kd [3]: 290 µM | Kd (BRD4(BD2)): 1600 µM

NS(=O)(=O)c1ccc2ccccc2c1 [naphthalene-2-sulfonamide]
binding to Fis1 in library screen (Fis1 [1]): none of which bound appreciably

O=C1c2ccccc2C(=O)C1(O)O [ninhydrin]
nonspecific NMR crosspeak broadening of Fis1 (Fis1 [1]): induce nonspecific NMR crosspeak broadening across all targets screened | nonspecific NMR crosspeak broadening of CXCL12 (CXCL12): induce nonspecific NMR crosspeak broadening across all targets screened
